Source: ChEMBL document CHEMBL1123312, “In the search for new anticancer drugs. 17. Linear and cyclic polyether analogues of N,N:N',N':N'',N''-tri-1,2-ethanediylphosphoric triamide and N,N:N',N':N'',N''-tri-1,2-ethanediylphosphorothioic triamide” (J Med Chem, 1986)
Several values for one entry are separate records, joined by “and”; a condition that tells them apart may be missing. Equal entries are not always repeated.

How the values were obtained:
Mus musculus [1] = experiment: Percentage increase in life span when the compound was administered intraperitoneally at dose of 60 mg/Kg in P388 leukemia in CDF1 mice was determined; format: functional; conditions: P388, ip
Method in brief: (§1)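 CD2F1 male mice, 19–22 g, in groups of six, inoculated ip with 10⁶ P388 cells on day 0. Dosed ip once daily for 9 days from day 1, in saline, or for linear polyethers in aqueous 2% Tween 80. Deaths and survivors were recorded to 30 days, some to 60. T/C is mean survival, treated vs tumour-bearing control. %ILS = [(T−C)/C]×100. Average day-5 weight change was taken as toxicity.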

Mus musculus [2] = experiment: Anticancer activity against P388 leukemia in CD2F1 male mice expressed as Average % weight change on day 5 as a measure of toxicity was reported at a dose of 20 mg/kg/day.; format: functional; method in brief: as §1
Mus musculus [3] = experiment: Percentage increase in life span when the compound was administered intraperitoneally at dose of 20 mg/Kg in P388 leukemia in CDF1 mice was determined; format: functional; conditions: P388, ip; method in brief: as §1
Mus musculus [4] = experiment: Anticancer activity against P388 leukemia in CD2F1 male mice expressed as Average % weight change on day 5 as a measure of toxicity was reported at a dose of 60 mg/kg/day.; format: functional; method in brief: as §1
Mus musculus [5] = experiment: Compound was evaluated for the anticancer activity against P388 leukemia in CD2F1 male mice at a dose of 60 mg/kg/after 30 days; 0/6; format: functional; method in brief: as §1
[6] = partition coefficient with the use of 1-octanol / water solvent system; format: physicochemical
Method in brief: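 4 mL of 10 mM aqueous compound was stirred vigorously with 2 mL 1-octanol for 5 min at 25 °C. The aqueous layer was analysed by ³¹P NMR, and signal intensity (peak height × width at half-height) gave concentrations in each phase. P = [octanol]/[water].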

Mus musculus [7] = experiment: Compound was evaluated for the anticancer activity against P388 leukemia in CD2F1 male mice at a dose of 20 mg/kg/after 30 days; 0/6; format: functional
Mus musculus [8] = experiment: Anticancer activity against P388 leukemia in CD2F1 male mice by 60 mg/kg/day.; format: functional; method in brief: as §1

| SMILES | ILS at 60 mg/kg (Mus musculus [1]) | Weight change (Mus musculus [2]) | ILS at 20 mg/kg (Mus musculus [3]) | Weight change (Mus musculus [4]) | Survivors (Mus musculus [5]) | Partition coefficient [6] | Survivors (Mus musculus [7]) | T/C (Mus musculus [8]) |
| --- | --- | --- | --- | --- | --- | --- | --- | --- |
| CCOCCOCCOP(=O)(N1CC1(C)C)N1CC1(C)C (stereo unspecified) | 88% | 1.5% | 28% | 5.5% | 0 | 1.65 | 0 | 188% and 88% |
| CCOCCOCCOP(=O)(N1CC1)N1CC1 | 131% | 2.8% | 40% | 4.5% | 0 | 1.25 | 0 | 231% and 131% |
| CCOCCOCCOP(=S)(N1CC1)N1CC1 | 77% | 2.6% | 24% | 1.4% | 0 | 2.4 | 0 | 177% and 77% |
| CCOCCOCCOP(=S)(N1CC1(C)C)N1CC1(C)C (stereo unspecified) | 42% | 1.6% | 19% | 1.4% | 0 | 2.95 | 0 |  |
| O=P(N1CCOCCOCCOCCOCCOCC1)(N1CC1)N1CC1 | 88% | 7.6% | 47% | 0.5% | 0 | 0.044 | 0 | 188% and 88% |
| S=P(N1CCOCCOCCOCCOCCOCC1)(N1CC1)N1CC1 | 20% | 10.6% | 2% | 12.3% | 0 | 5.6 | 0 |  |
